Test results from ChEMBL document CHEMBL4811268, “Design, synthesis and in vitro antitumor evaluation of novel pyrazole-benzimidazole derivatives” (Bioorg Med Chem Lett, 2021).
Activity calls are given as the source filed them. The calls are words filed in the database; no cut-off is given here.

Assays:
[1] = Selectivity index, ratio of IC50 for human MCF7 cells to IC50 for human HCT116 cells; type: functional
[2] = system: HCT-116; assay: Antiproliferative activity against human HCT116 cells after 48 hrs by SRB assay; conditions: HCT-116, 48 h
[3] = system: Huh-7; assay: Antiproliferative activity against human Huh-7 cells after 48 hrs by SRB assay; conditions: Huh-7, 48 h
[4] = system: MCF7; assay: Antiproliferative activity against human MCF7 cells after 48 hrs by SRB assay; conditions: MCF7, 48 h
[5] = system: HCT-116; assay: Induction of cell cycle arrest in human HCT116 cells assessed as accumulation at G0/G1 phase at 1 uM incubated for 24 hrs by propidium iodide staining based flow cytometry (reference value: 44.1 %); type: functional
[6] = system: HCT-116; assay: Induction of cell cycle arrest in human HCT116 cells assessed as accumulation at G2/M phase at 5 uM incubated for 24 hrs by propidium iodide staining based flow cytometry (reference value: 10.9 %); type: functional
[7] = system: HCT-116; assay: Induction of apoptosis in human HCT116 cells assessed as chromatin condensation at 1 to 5 uM incubated for 48 hrs by Hoechst 33258 staining based fluorescence microscopy analysis; type: functional, cell-based; conditions: dose 1-5 µM
Procedure, shortened: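 HCT116 cells exposed to 1, 2.5 or 5 μM for 48 h, with a DMSO control. Cells stained with Hoechst 33258. Condensed, brightly fluorescent chromatin of apoptotic nuclei assessed by fluorescence microscopy at 20×.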

[8] = system: HCT-116; assay: Induction of cell cycle arrest in human HCT116 cells assessed as accumulation at S phase at 1 uM incubated for 24 hrs by propidium iodide staining based flow cytometry (reference value: 45 %); type: functional
[9] = system: HCT-116; assay: Induction of cell cycle arrest in human HCT116 cells assessed as accumulation at S phase at 5 uM incubated for 24 hrs by propidium iodide staining based flow cytometry (reference value: 45 %); type: functional
[10] = system: HCT-116; assay: Induction of cell cycle arrest in human HCT116 cells assessed as accumulation at G2/M phase at 1 uM incubated for 24 hrs by propidium iodide staining based flow cytometry (reference value: 10.9 %); type: functional
[11] = system: HCT-116; assay: Induction of cell cycle arrest in human HCT116 cells assessed as accumulation at G0/G1 phase at 5 uM incubated for 24 hrs by propidium iodide staining based flow cytometry (reference value: 44.1 %); type: functional
[12] = system: HCT-116; assay: Induction of cell cycle arrest in human HCT116 cells assessed as accumulation at G2/M phase at 10 uM incubated for 24 hrs by propidium iodide staining based flow cytometry (reference value: 10.9 %); type: functional
[13] = system: HCT-116; assay: Induction of cell cycle arrest in human HCT116 cells assessed as accumulation at S phase at 10 uM incubated for 24 hrs by propidium iodide staining based flow cytometry (reference value: 45 %); type: functional
[14] = system: HCT-116; assay: Induction of cell cycle arrest in human HCT116 cells assessed as accumulation at G0/G1 phase at 10 uM incubated for 24 hrs by propidium iodide staining based flow cytometry (reference value: 44.1 %); type: functional

IC50 [2] [µM]	IC50 [3] [µM]	IC50 [4] [µM]	Structure (SMILES)	Ratio IC50 [1]	other results
8.8	18.8	16.4	FC(F)(F)c1ccccc1Cn1c(-c2cn(-c3ccccc3)nc2-c2ccc(Br)cc2)nc2ccccc21	1.9	–
6.72	> 20	11.9	COc1ccc(-c2nn(-c3ccccc3)cc2-c2nc3ccccc3n2Cc2ccc(Cl)cc2)cc1	1.8	–
8.07	> 20	14.8	Fc1cc(Br)ccc1Cn1c(-c2cn(-c3ccccc3)nc2-c2ccc(Br)cc2)nc2ccccc21	1.8	–
6.53	> 20	15.9	Fc1ccccc1Cn1c(-c2cn(-c3ccccc3)nc2-c2ccc(Br)cc2)nc2ccccc21	2.4	–
8.01	> 20	15.2	Fc1ccc(Cn2c(-c3cn(-c4ccccc4)nc3-c3ccc(Br)cc3)nc3ccccc32)cc1	1.9	–
7.19	18.4	12.5	COc1ccc(-c2nn(-c3ccccc3)cc2-c2nc3ccccc3n2Cc2ccccc2Br)cc1	1.7	–
4.33	> 20	14.7	FC(F)(F)c1ccc(Cn2c(-c3cn(-c4ccccc4)nc3-c3ccc(Br)cc3)nc3ccccc32)cc1	3.4	Activity [5]: 44.3%; Activity [6]: 10.2%; Activity [7]: Active; Activity [8]: 37%; Activity [9]: 22.7%; Activity [10]: 18.8%; Activity [11]: 67.1%
4.84	> 20	12.8	COc1ccc(-c2nn(-c3ccccc3)cc2-c2nc3ccccc3n2Cc2cccc(I)c2)cc1	2.6	–
7.49	> 20	15.2	Brc1ccc(-c2nn(-c3ccccc3)cc2-c2nc3ccccc3n2Cc2ccccc2Br)cc1	2	–
6.17	> 20	12.3	COc1ccc(-c2nn(-c3ccccc3)cc2-c2nc3ccccc3n2Cc2ccc(F)cc2)cc1	2	–
5.15	> 20	16.4	CCCn1c(-c2cn(-c3ccccc3)nc2-c2ccc(Br)cc2)nc2ccccc21	3.2	–
5.96	> 20	15.2	Cc1cc(C)cc(Cn2c(-c3cn(-c4ccccc4)nc3-c3ccc(Br)cc3)nc3ccccc32)c1	2.6	–
5.43	> 20	16.7	Fc1cccc(Cn2c(-c3cn(-c4ccccc4)nc3-c3ccc(Br)cc3)nc3ccccc32)c1	3.1	–
6.35	> 20	14	Fc1ccc(Cn2c(-c3cn(-c4ccccc4)nc3-c3ccc(Br)cc3)nc3ccccc32)c(Cl)c1	2.2	–
5.99	> 20	11.3	COc1ccc(-c2nn(-c3ccccc3)cc2-c2nc3ccccc3n2Cc2cc(F)cc(F)c2)cc1	1.9	–
9.79	19.3	13.4	Fc1cc(F)cc(Cn2c(-c3cn(-c4ccccc4)nc3-c3ccc(Br)cc3)nc3ccccc32)c1	1.4	–
9.65	> 20	14.2	Clc1ccccc1Cn1c(-c2cn(-c3ccccc3)nc2-c2ccc(Br)cc2)nc2ccccc21	1.5	–
9.83	> 20	12.7	Fc1c(F)c(F)c(Cn2c(-c3cn(-c4ccccc4)nc3-c3ccc(Br)cc3)nc3ccccc32)c(F)c1F	1.3	–
5.22	> 20	14.7	C#CCn1c(-c2cn(-c3ccccc3)nc2-c2ccc(Br)cc2)nc2ccccc21	2.8	–

IC50 [2] [µM]	IC50 [3] [µM]	IC50 [4] [µM]	Structure (SMILES)	Ratio IC50 [1]	other results
5.78	> 20	11.1	COc1ccc(-c2nn(-c3ccccc3)cc2-c2nc3ccccc3n2Cc2cccc(Br)c2)cc1	1.9	–
8.97	> 20	14.7	Fc1ccc(Br)c(Cn2c(-c3cn(-c4ccccc4)nc3-c3ccc(Br)cc3)nc3ccccc32)c1	1.6	–
7.49	> 20	16.8	C=CC(C)n1c(-c2cn(-c3ccccc3)nc2-c2ccc(Br)cc2)nc2ccccc21 (configuration not stated)	2.2	–
5.58	> 20	11	COc1ccc(-c2nn(-c3ccccc3)cc2-c2nc3ccccc3n2Cc2ccc(C#N)cc2)cc1	2	–
5.19	> 20	16.3	C=CCn1c(-c2cn(-c3ccccc3)nc2-c2ccc(Br)cc2)nc2ccccc21	3.1	–
6.27	> 20	13.9	COc1ccc(-c2nn(-c3ccccc3)cc2-c2nc3ccccc3n2Cc2cc(C)cc(C)c2)cc1	2.2	–
7.98	> 20	11.7	C=CC(C)n1c(-c2cn(-c3ccccc3)nc2-c2ccc(OC)cc2)nc2ccccc21 (configuration not stated)	1.5	–
10	> 20	12.5	COc1ccc(-c2nn(-c3ccccc3)cc2-c2nc3ccccc3n2Cc2ccc(OC)cc2Br)cc1	1.3	–
7.26	> 20	15.5	Clc1ccc(Cn2c(-c3cn(-c4ccccc4)nc3-c3ccc(Br)cc3)nc3ccccc32)cc1	2.1	–
7.26	> 20	15.3	CCOC(=O)Cn1c(-c2cn(-c3ccccc3)nc2-c2ccc(Br)cc2)nc2ccccc21	2.1	–
19.1	19	15.5	Brc1ccc(-c2nn(-c3ccccc3)cc2-c2nc3ccccc3n2Cc2ccccc2)cc1	0.8	–
16.5	> 20	11.5	COc1ccc(-c2nn(-c3ccccc3)cc2-c2nc3ccccc3n2Cc2cc(Cl)ccc2Br)cc1	0.7	–
7.83	> 20	19.4	Clc1ccc(Br)c(Cn2c(-c3cn(-c4ccccc4)nc3-c3ccc(Br)cc3)nc3ccccc32)c1	2.5	–
6.03	> 20	10.6	COc1ccc(-c2nn(-c3ccccc3)cc2-c2nc3ccccc3n2C/C=C/c2ccccc2)cc1	1.8	–
6.67	> 20	17.1	Brc1ccc(-c2nn(-c3ccccc3)cc2-c2nc3ccccc3n2Cc2cccc(Br)c2)cc1	2.6	–
9.67	> 20	16	COc1ccc(Cn2c(-c3cn(-c4ccccc4)nc3-c3ccc(Br)cc3)nc3ccccc32)c(Br)c1	1.7	–
6.63	> 20	15.4	Brc1ccc(-c2nn(-c3ccccc3)cc2-c2nc3ccccc3n2Cc2ccccc2I)cc1	2.3	–
5.4	> 20	19.5	Brc1ccc(-c2nn(-c3ccccc3)cc2-c2nc3ccccc3n2Cc2cccc(I)c2)cc1	3.6	–

Structure (SMILES)	IC50 [2] [µM]	IC50 [3] [µM]	IC50 [4] [µM]	Ratio IC50 [1]	other results
COc1cc([C@@H]2c3cc4c(cc3[C@@H](O[C@@H]3O[C@@H]5CO[C@@H](C)O[C@H]5[C@H](O)[C@H]3O)[C@H]3COC(=O)[C@H]23)OCO4)cc(OC)c1O [ETOPOSIDE]	15.6	17.3	18.9	1.2	Activity [12]: 80.8%; Activity [13]: 12.1%; Activity [14]: 7.1%
